In brackets after ≈: the same amount, converted by molar mass.
Legend:
HL-60 = experiment: Cytotoxicity against human HL60 cells after 48 hrs by SRB assay; format: functional; details: HL-60, 48 h
Summary of the method: (§1)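 Cells kept in RPMI-1640 with 5% heat-inactivated FBS at 37 °C and 5% CO2, used in exponential growth at >90% viability (Trypan blue). Seeded per well: MCF-7 and NCI-H460 5 × 10³, A375-C5 7.5 × 10³, HL-60 1 × 10⁴. After 24 h, serial dilutions (0–150, where possible) were given for 48 h; DMSO ≤0.25%. Plates were TCA-fixed (10% adherent, 16.7% HL-60), SRB-stained and read at 510 nm. GI50 taken from curves; mean ± SE, ≥3 experiments; doxorubicin as positive control.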

[1] = Partition coefficient, log Kp of the compound in micelle-HEPES buffer at pH 7.4; format: physicochemical
[2] = Partition coefficient, log Kp of the compound in liposome-HEPES buffer at pH 7.4; format: physicochemical; details: artificial membrane
SGC-7901 = experiment: Cytotoxicity against human SGC7901 cells; format: functional, cell-based
SMMC-7721 = experiment: Cytotoxicity against human SMMC7721 cells; format: functional, cell-based
HCT-116 = experiment: Cytotoxicity against human HCT116 cells; format: functional, cell-based
[3] = Cytotoxicity against human A375-C5 cells after 48 hrs by SRB assay; format: functional; details: A375-C5, 48 h; summary of the method: as §1
MCF7 = experiment: Cytotoxicity against human MCF7 cells after 48 hrs by SRB assay; format: functional; details: MCF7, 48 h; summary of the method: as §1
NCI-H460 = experiment: Cytotoxicity against human NCI-H460 cells after 48 hrs by SRB assay; format: functional; details: NCI-H460, 48 h; summary of the method: as §1
L1210 = experiment: Cytotoxicity against mouse L1210 cells; format: functional, cell-based
NCI-H187 = experiment: Cytotoxicity against human NCI-H187 cells; format: functional, cell-based
[4] = Cytotoxicity against human BC1 cells; format: functional, cell-based
KB = experiment: Cytotoxicity against human KB cells; format: functional, cell-based
[5] = Cytotoxicity against Drosophila melanogaster S2 cells; format: functional, cell-based

| SMILES | GI50 (HL-60) | log Kp [1] | log Kp [2] | GI50 [3] | GI50 (MCF7) | GI50 (NCI-H460) | other results |
| --- | --- | --- | --- | --- | --- | --- | --- |
| COc1c2c(cc3c(=O)c4ccccc4oc13)OC(C)(C)C=C2 | 11.8 µM | 4.07 | 3.94 | – | – | – | – |
| CC(C)=CCc1c2c(c3oc4cc(O)c(O)cc4c(=O)c3c1O)C=CC(C)(C)O2 [CUDRATRICUXANTHONE] | – | – | – | – | – | – | IC50 (SGC-7901): 4.1 µM; IC50 (SMMC-7721): 4.1 µM; IC50 (HCT-116): 4.1 µM |
| COc1cc2c(c3oc4ccccc4c(=O)c13)OC(C)(C)C=C2 | 9.6 µM | 3.33 | 3.32 | 69.5 µM | – | – | – |
| CC1(C)C=Cc2cc3oc4ccccc4c(=O)c3c(O)c2O1 | 38.9 µM | 4.15 | 4.17 | 29.6 µM | 39.6 µM | 31.7 µM | – |
| COc1ccc2c(=O)c3c(OC)c4c(c(OC)c3oc2c1OC)OC(C)(C)C=C4 | – | – | – | – | – | – | IC50 (L1210): 4.23 µg/mL (≈ 10.6 µM) |
| COc1c2c(cc3oc4ccccc4c(=O)c13)C=CC(C)(C)O2 | 9.6 µM | 3.76 | 3.54 | 47.4 µM | – | 42.9 µM | – |
| COc1c2c(cc3c(=O)c4ccccc4oc13)C=CC(C)(C)O2 | – | 3.83 | 3.88 | > 150 µM | > 150 µM | > 150 µM | – |
| CC1(C)C=Cc2c(cc3oc4ccccc4c(=O)c3c2O)O1 | – | 4.06 | – | – | > 150 µM | > 150 µM | – |
| COc1cc(OC)c2c(=O)c3c(O)c4c(c(OC)c3oc2c1OC)OC(C)(C)C=C4 | – | – | – | – | – | – | IC50 (L1210): 3.51 µg/mL (≈ 8.47 µM) |
| CC1(C)CCc2cc(O)c3c(=O)c4ccccc4oc3c2O1 | > 50 µM | 4.28 | – | > 50 µM | > 50 µM | > 50 µM | – |
| COc1c2c(cc3c(=O)c4ccccc4oc13)OC(C)(C)CC2 | 31.8 µM | 3.88 | 3.92 | 42.5 µM | 45.1 µM | 47.3 µM | – |
| CC(C)=CCc1c(O)cc2oc3cc(O)c4c(c3c(=O)c2c1O)CCC(C)(C)O4 | – | – | – | – | – | – | IC50 (NCI-H187): 3.9 µg/mL (≈ 9.84 µM); IC50 [4]: 3.9 µg/mL (≈ 9.84 µM); IC50 (KB): 3.9 µg/mL |
| COc1cc2c(c3oc4ccccc4c(=O)c13)OC(C)(C)CC2 | 30.9 µM | 3.46 | 3.08 | > 100 µM | > 100 µM | – | – |
| CC1(C)C=Cc2cc(O)c3c(=O)c4ccccc4oc3c2O1 | 6.4 µM | 4.08 | – | > 100 µM | – | – | – |
| CC1(C)CCc2cc3oc4cc(O)cc(O)c4c(=O)c3c(O)c2O1 | – | – | – | – | – | – | IC50 [5]: 6.3 µg/mL (≈ 19.2 µM) |
| COc1cccc2c1C(=O)c1c(O)c3c(c(O)c1C2=O)C[C@@](O)(C(=O)CO)C[C@@H]3O[C@H]1C[C@H](N)[C@H](O)[C@H](C)O1 [DOXORUBICIN] | 0.028 µM | – | – | – | – | – | – |
| CC1(C)C=Cc2ccc3c(=O)c4ccccc4oc3c2O1 | 3.2 µM | 3.5 | 3.42 | 6.2 µM | 13.3 µM | 32.9 µM | – |
| CC1(C)CCc2c(cc3oc4ccccc4c(=O)c3c2O)O1 | – | 4.32 | – | – | – | – | – |
| CC1(C)CCc2c(cc(O)c3c(=O)c4ccccc4oc23)O1 | – | 4.27 | – | – | – | – | – |
| CC1(C)CCc2cc3oc4ccccc4c(=O)c3c(O)c2O1 | 26.1 µM | 3.88 | 3.96 | > 150 µM | > 150 µM | > 150 µM | – |
| COc1c2c(cc3oc4ccccc4c(=O)c13)CCC(C)(C)O2 | 37.6 µM | 3.58 | 3.09 | > 150 µM | – | > 150 µM | – |
| CC1(C)C=Cc2c(cc3c(=O)c4ccccc4oc3c2O)O1 | > 70 µM | 3.29 | 3.06 | > 150 µM | 108 µM | > 150 µM | – |
| COc1c(O)cc2c(=O)c3c(O)c4c(cc3oc2c1CC=C(C)C)OC(C)(C)C=C4 [MANGLEXANTHONE] | – | – | – | – | – | – | IC50 (KB): 1.9 µM |
| CC1(C)C=Cc2c(ccc3oc4ccccc4c(=O)c23)O1 | 36.7 µM | 4.1 | 4.14 | 37.9 µM | 50.9 µM | 44.5 µM | – |
| CC1(C)C=Cc2c(cc(O)c3c(=O)c4ccccc4oc23)O1 | – | 4.02 | – | – | > 150 µM | > 150 µM | – |
